Measured values published in ChEMBL document CHEMBL1139434, “Highly potent 1-aminocyclohexane-1-carboxylic acid substituted V2 agonists of arginine vasopressin” (J Med Chem, 2004).
Where a SMILES comes first, the peptide text is derived from it. [ ]: non-standard residue; d: D form. The star is where a group is joined. Cyclohexylacetyl(1-SH) = O=C(CC1(S)CCCCC1)*; Ac6c = NC1(C(=O)O)CCCCC1

Legend:
Rattus norvegicus [1] = species on record: Rattus norvegicus; assay: Compound was evaluated for antidiuretic activity with t1/2 of 200 min in male rats by modified Burn test; type: functional, Urine
Rattus norvegicus [2] = species on record: Rattus norvegicus; assay: Compound was evaluated for in vitro uterotonic activity in the absence of magnesium ions in female wistar rats; type: functional; conditions: for Kb: read-out: pA2 (converted)
In short: (§1)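 Uterus from Wistar females estrogenized 48 h beforehand, tested in vitro in the absence of magnesium ions. Synthetic oxytocin was the standard. Dose–response curves built from single additions, or cumulatively without washing between increasing doses. Values are means of three to five separate experiments.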

Rattus norvegicus [3] = species on record: Rattus norvegicus; assay: Compound was evaluated for antidiuretic activity with t1/2 of 60 in male rats by modified Burn test; type: functional, Urine
Rattus norvegicus [4] = species on record: Rattus norvegicus; assay: (§2) Compound was evaluated for vasopressor activity in phenoxybenzamine-treated male rats; type: functional
In short: (§3)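 Pressor response measured in phenoxybenzamine-treated male Wistar rats, with synthetic arginine vasopressin as standard. Dose–response curves built from single administrations, or cumulatively without washing between increasing doses. Values are means of three to five separate experiments.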

Rattus norvegicus [5] = species on record: Rattus norvegicus; assay: as §2; type: functional, organism-based; conditions: read-out: pA2 (converted); in short: as §3
Rattus norvegicus [6] = species on record: Rattus norvegicus; assay: Compound was evaluated for antidiuretic activity with t1/2 of 60 min in male rats by modified Burn test; range is 800-50000; type: functional, Urine
Rattus norvegicus [7] = species on record: Rattus norvegicus; assay: Compound was evaluated for in vitro uterotonic activity in the absence of magnesium ions in female wistar rats; range is 1.5-5.1; type: functional; in short: as §1
Rattus norvegicus [8] = species on record: Rattus norvegicus; assay: Compound was evaluated for antidiuretic activity with t1/2 of 60 min in male rats by modified Burn test; range is 1300-1745; type: functional, Urine
Rattus norvegicus [9] = species on record: Rattus norvegicus; assay: Compound was evaluated for in vitro uterotonic activity in the absence of magnesium ions in female wistar rats; range is 27-63; type: functional; in short: as §1
Rattus norvegicus [10] = species on record: Rattus norvegicus; assay: Compound was evaluated for vasopressor activity in phenoxybenzamine-treated male rats; range is 346-370; type: functional; in short: as §3
Rattus norvegicus [11] = species on record: Rattus norvegicus; assay: Compound was evaluated for antidiuretic activity with t1/2 of 60 min in male rats by modified Burn test; range is 750-900; type: functional, Urine
Rattus norvegicus [12] = species on record: Rattus norvegicus; assay: Compound was evaluated for antidiuretic activity with t1/2 of 60 min in male rats by modified Burn test; range is 114-257; type: functional, Urine

| Structure (SMILES) | Activity (Rattus norvegicus [1]) [IU/mg] | Activity (Rattus norvegicus [2]) [IU/mg] | Kb (Rattus norvegicus [2]) [nM] | Activity (Rattus norvegicus [3]) [IU/mg] | Activity (Rattus norvegicus [4]) [IU/mg] | also measured |
| --- | --- | --- | --- | --- | --- | --- |
| NC(=O)CC[C@H](NC(=O)[C@H](Cc1ccccc1)NC(=O)C1(NC(=O)CCS)CCCCC1)C(=O)N[C@@H](CC(N)=O)C(=O)N[C@@H](CS)C(=O)N1CCC[C@H]1C(=O)N[C@H](CCCN=C(N)N)C(=O)NCC(N)=O | ~50000 | 0.31 | 316 | ~4500 | – | – |
| N=C(N)NCCC[C@H](NC(=O)[C@@H]1CCCN1C(=O)[C@@H]1CSSC[C@H](N)C(=O)N[C@@H](Cc2ccc(O)cc2)C(=O)N[C@@H](Cc2ccccc2)C(=O)N[C@@H](CCC(N)=O)C(=O)N[C@@H](CC(N)=O)C(=O)N1)C(=O)NCC(N)=O [VASOPRESSIN] | – | 17 | – | 465 | 412 | – |
| NC(=O)CC[C@H](NC(=O)[C@H](Cc1ccccc1)NC(=O)[C@H](Cc1ccc(O)cc1)NC(=O)CC1(S)CCCCC1)C(=O)N[C@@H](CC(N)=O)C(=O)N[C@@H](CS)C(=O)N1CCC[C@H]1C(=O)N[C@@H](CCCN=C(N)N)C(=O)NCC(N)=O ({Cyclohexylacetyl(1-SH)}-YFQNCPRG-NH2) | – | – | – | 0.03 | – | Kb (Rattus norvegicus [5]): 4.47 nM |
| NC(=O)CC[C@H](NC(=O)[C@H](Cc1ccccc1)NC(=O)C1(NC(=O)CC2(S)CCCCC2)CCCCC1)C(=O)N[C@@H](CC(N)=O)C(=O)N[C@@H](CS)C(=O)N1CCC[C@H]1C(=O)N[C@@H](CCCN=C(N)N)C(=O)NCC(N)=O | ~1.4 | – | 46.8 | ~0.1 | – | Kb (Rattus norvegicus [5]): 55 nM |
| NC(=O)CC[C@H](NC(=O)C1(NC(=O)[C@H](Cc2ccc(O)cc2)NC(=O)CCS)CCCCC1)C(=O)N[C@@H](CC(N)=O)C(=O)N[C@@H](CS)C(=O)N1CCC[C@H]1C(=O)N[C@H](CCCN=C(N)N)C(=O)NCC(N)=O | – | 0 | – | <4 | 0 | – |
| NC(=O)CC[C@H](NC(=O)C1(NC(=O)[C@H](Cc2ccc(O)cc2)NC(=O)CCS)CCCCC1)C(=O)N[C@@H](CC(N)=O)C(=O)N[C@@H](CS)C(=O)N1CCC[C@H]1C(=O)N[C@@H](CCCN=C(N)N)C(=O)NCC(N)=O | ~25 | <0.04 | – | ~0.8 | 0.34 | – |
| NC(=O)CC[C@H](NC(=O)C1(NC(=O)[C@H](Cc2ccc(O)cc2)NC(=O)[C@@H](N)CS)CCCCC1)C(=O)N[C@@H](CC(N)=O)C(=O)N[C@@H](CS)C(=O)N1CCC[C@H]1C(=O)N[C@H](CCCN=C(N)N)C(=O)NCC(N)=O | ~1.4 | 0 | – | ~0.1 | 0 | – |
| NC(=O)CC[C@H](NC(=O)[C@H](Cc1ccccc1)NC(=O)C1(NC(=O)CCS)CCCCC1)C(=O)N[C@@H](CC(N)=O)C(=O)N[C@@H](CS)C(=O)N1CCC[C@H]1C(=O)N[C@@H](CCCN=C(N)N)C(=O)NCC(N)=O | ~50000 | 0.71 | 794 | ~4500 | 17.2 | – |
| NC(=O)CC[C@H](NC(=O)[C@H](Cc1ccccc1)NC(=O)[C@H](Cc1ccc(O)cc1)NC(=O)CCS)C(=O)N[C@@H](CC(N)=O)C(=O)N[C@@H](CS)C(=O)N1CCC[C@H]1C(=O)N[C@H](CCCN=C(N)N)C(=O)NCC(N)=O | – | – | – | – | – | Activity (Rattus norvegicus [6]): <50000 IU/mg; Activity (Rattus norvegicus [7]): <5.1 IU/mg |
| NC(=O)CC[C@H](NC(=O)[C@H](Cc1ccccc1)NC(=O)[C@H](Cc1ccc(O)cc1)NC(=O)CCS)C(=O)N[C@@H](CC(N)=O)C(=O)N[C@@H](CS)C(=O)N1CCC[C@H]1C(=O)N[C@@H](CCCN=C(N)N)C(=O)NCC(N)=O | – | – | – | – | – | Activity (Rattus norvegicus [8]): <1745 IU/mg; Activity (Rattus norvegicus [9]): <63 IU/mg; Activity (Rattus norvegicus [10]): <370 IU/mg |
| CC(C)[C@H](NC(=O)C1(NC(=O)[C@H](Cc2ccc(O)cc2)NC(=O)[C@@H](N)CS)CCCCC1)C(=O)N[C@@H](CC(N)=O)C(=O)N[C@@H](CS)C(=O)N1CCC[C@H]1C(=O)N[C@@H](CCCN=C(N)N)C(=O)NCC(N)=O (H-CY[Ac6c]VNCPRG-NH2) | – | 0 | – | <0.4 | 0 | – |
| NC(=O)CC[C@H](NC(=O)C1(NC(=O)[C@H](Cc2ccc(O)cc2)NC(=O)[C@@H](N)CS)CCCCC1)C(=O)N[C@@H](CC(N)=O)C(=O)N[C@@H](CS)C(=O)N1CCC[C@H]1C(=O)N[C@@H](CCCN=C(N)N)C(=O)NCC(N)=O | ~1.4 | 0 | – | ~0.1 | 0.24 | – |
| NC(=O)CC[C@H](NC(=O)[C@H](Cc1ccccc1)NC(=O)C1(NC(=O)[C@@H](N)CS)CCCCC1)C(=O)N[C@@H](CC(N)=O)C(=O)N[C@@H](CS)C(=O)N1CCC[C@H]1C(=O)N[C@@H](CCCN=C(N)N)C(=O)NCC(N)=O | ~9300 | – | ~2510 | – | 56.6 | Activity (Rattus norvegicus [11]): <900 IU/mg |
| NC(=O)CC[C@H](NC(=O)[C@H](Cc1ccccc1)NC(=O)C1(NC(=O)CC2(S)CCCCC2)CCCCC1)C(=O)N[C@@H](CC(N)=O)C(=O)N[C@@H](CS)C(=O)N1CCC[C@H]1C(=O)N[C@H](CCCN=C(N)N)C(=O)NCC(N)=O | – | – | 47.9 | <4 | – | Kb (Rattus norvegicus [5]): 234 nM |
| NC(=O)CC[C@H](NC(=O)[C@H](Cc1ccccc1)NC(=O)[C@H](Cc1ccc(O)cc1)NC(=O)[C@@H](N)CS)C(=O)N[C@@H](CC(N)=O)C(=O)N[C@@H](CS)C(=O)N1CCC[C@H]1C(=O)N[C@H](CCCN=C(N)N)C(=O)NCC(N)=O | – | 0.4 | – | – | 4.1 | Activity (Rattus norvegicus [12]): <257 IU/mg |
| CC(C)[C@H](NC(=O)C1(NC(=O)[C@H](Cc2ccc(O)cc2)NC(=O)CCS)CCCCC1)C(=O)N[C@@H](CC(N)=O)C(=O)N[C@@H](CS)C(=O)N1CCC[C@H]1C(=O)N[C@H](CCCN=C(N)N)C(=O)NCC(N)=O | 4500 | 0 | – | 450 | 0 | – |
| CC(C)[C@H](NC(=O)[C@H](Cc1ccccc1)NC(=O)C1(NC(=O)CCS)CCCCC1)C(=O)N[C@@H](CC(N)=O)C(=O)N[C@@H](CS)C(=O)N1CCC[C@H]1C(=O)N[C@H](CCCN=C(N)N)C(=O)NCC(N)=O | ~50000 | – | 15.5 | ~4500 | – | Kb (Rattus norvegicus [5]): 724 nM |
| CC(C)[C@H](NC(=O)[C@H](Cc1ccccc1)NC(=O)[C@H](Cc1ccc(O)cc1)NC(=O)[C@@H](N)CS)C(=O)N[C@@H](CC(N)=O)C(=O)N[C@@H](CS)C(=O)N1CCC[C@H]1C(=O)N[C@@H](CCCN=C(N)N)C(=O)NCC(N)=O (H-CYFVNCPRG-NH2) | – | – | – | 738 | 32 | – |
| NC(=O)CC[C@H](NC(=O)[C@H](Cc1ccccc1)NC(=O)C1(NC(=O)[C@@H](N)CS)CCCCC1)C(=O)N[C@@H](CC(N)=O)C(=O)N[C@@H](CS)C(=O)N1CCC[C@H]1C(=O)N[C@H](CCCN=C(N)N)C(=O)NCC(N)=O | ~9300 | – | ~2000 | – | – | Kb (Rattus norvegicus [5]): ~1580 nM; Activity (Rattus norvegicus [11]): <900 IU/mg |
| CC(C)[C@H](NC(=O)C1(NC(=O)[C@H](Cc2ccc(O)cc2)NC(=O)CC2(S)CCCCC2)CCCCC1)C(=O)N[C@@H](CC(N)=O)C(=O)N[C@@H](CS)C(=O)N1CCC[C@H]1C(=O)N[C@@H](CCCN=C(N)N)C(=O)NCC(N)=O ({Cyclohexylacetyl(1-SH)}-Y[Ac6c]VNCPRG-NH2) | – | – | ≥ 1000 | <4 | 0 | – |
| CC(C)[C@H](NC(=O)[C@H](Cc1ccccc1)NC(=O)C1(NC(=O)[C@@H](N)CS)CCCCC1)C(=O)N[C@@H](CC(N)=O)C(=O)N[C@@H](CS)C(=O)N1CCC[C@H]1C(=O)N[C@@H](CCCN=C(N)N)C(=O)NCC(N)=O (H-C[Ac6c]FVNCPRG-NH2) | ~23000 | – | 126 | ~2300 | 0.9 | – |
